Activity calls are given as the source filed them. The calls are words filed in the database; no cut-off is given here.
Tests used:
Format in all cases: cell-based
Conditions in all cases: THP-1
[1] = target: T1, Toll-like receptor 4/MD-2 (Homo sapiens) (UniProt O00206+Q9Y6Y9); assay: Agonist activity at TLR4/MD-2 receptor complex in human THP1 cells assessed as IL-1beta release at 10^-3 uM after 24 hrs by ELISA
Outline: (§1)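 Mimics reconstituted in 20% DMSO/PBS with brief sonication, fresh aliquot per experiment, final DMSO ≤0.5%. THP-1 cells differentiated 48 h with 25 ng/mL PMA, washed, serum-starved 3 h. Stimulated 24 h across 10⁻⁴–10 µM. Supernatant TNF-α, IL-6 or IL-1β read by ELISA (450 nm, 540 nm correction). Duplicates; mean of two experiments.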

[2] = target: T1, Toll-like receptor 4/MD-2 (Homo sapiens); assay: Agonist activity at TLR4/MD-2 receptor complex in human THP1 cells assessed as TNF-alpha release at 10^-3 uM after 24 hrs by ELISA; outline: as §1
[3] = target: T1, Toll-like receptor 4/MD-2 (Homo sapiens); assay: Agonist activity at TLR4/MD-2 receptor complex in human THP1 cells assessed as IL-1beta release at 10 uM after 24 hrs by ELISA; outline: as §1
[4] = target: T1, Toll-like receptor 4/MD-2 (Homo sapiens); assay: Agonist activity at TLR4/MD-2 receptor complex in human THP1 cells assessed as IL-6 release at 10 uM after 24 hrs by ELISA; outline: as §1
[5] = target: T1, Toll-like receptor 4/MD-2 (Homo sapiens); assay: Agonist activity at TLR4/MD-2 receptor complex in human THP1 cells assessed as TNF-alpha release at 10 uM after 24 hrs by ELISA; outline: as §1
[6] = target: T1, Toll-like receptor 4/MD-2 (Homo sapiens); assay: Agonist activity at TLR4/MD-2 receptor complex in human THP1 cells assessed as IL-1beta release at 0.1 uM to 1 uM after 24 hrs by ELISA; outline: as §1
[7] = target: T1, Toll-like receptor 4/MD-2 (Homo sapiens); assay: Agonist activity at TLR4/MD-2 receptor complex in human THP1 cells assessed as IL-6 release at 0.1 uM to 1 uM after 24 hrs by ELISA; outline: as §1
[8] = target: T1, Toll-like receptor 4/MD-2 (Homo sapiens); assay: Agonist activity at TLR4/MD-2 receptor complex in human THP1 cells assessed as TNF-alpha release at 0.1 uM to 1 uM after 24 hrs by ELISA; outline: as §1
[9] = target: T1, Toll-like receptor 4/MD-2 (Homo sapiens); assay: Agonist activity at TLR4/MD-2 receptor complex in human THP1 cells assessed as IL-1beta release at 0.001 uM after 24 hrs by ELISA in presence of lipid IVa in presence of 0.1 uM of lipid IVa
Outline: (§2)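 THP-1 cells plated at 0.5 × 10⁶ cells/well in RPMI with 25 ng/mL PMA for 48 h. Adherent cells washed with PBS, held in serum-free RPMI 3 h, then stimulated 24 h with agonist plus increasing lipid IVa (dissolved in DMSO). Supernatant TNF-α and IL-1β measured by ELISA, A450 corrected at 540 nm. Duplicates; mean of two separate experiments.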

[10] = target: T1, Toll-like receptor 4/MD-2 (Homo sapiens); assay: Agonist activity at TLR4/MD-2 receptor complex in human THP1 cells assessed as TNF-alpha release at 0.001 uM after 24 hrs by ELISA in presence of 0.1 uM of lipid IVa; outline: as §2
[11] = target: T1, Toll-like receptor 4/MD-2 (Homo sapiens); assay: Agonist activity at TLR4/MD-2 receptor complex in human THP1 cells assessed as IL-1beta release at 0.1 uM after 24 hrs by ELISA in presence of lipid IVa in presence of 0.1 uM of lipid IVa; outline: as §2
[12] = target: T1, Toll-like receptor 4/MD-2 (Homo sapiens); assay: Agonist activity at TLR4/MD-2 receptor complex in human THP1 cells assessed as TNF-alpha release at 0.1 uM after 24 hrs by ELISA in presence of 0.1 uM of lipid IVa; outline: as §2
[13] = target: T1, Toll-like receptor 4/MD-2 (Homo sapiens); assay: Agonist activity at TLR4/MD-2 receptor complex in human THP1 cells assessed as IL-1beta release at 0.1 uM after 24 hrs by ELISA in presence of lipid IVa in presence of 0.5 uM of lipid IVa; outline: as §2
[14] = target: T1, Toll-like receptor 4/MD-2 (Homo sapiens); assay: Agonist activity at TLR4/MD-2 receptor complex in human THP1 cells assessed as TNF-alpha release at 0.1 uM after 24 hrs by ELISA in presence of 0.5 uM of lipid IVa; outline: as §2
[15] = target: T1, Toll-like receptor 4/MD-2 (Homo sapiens); assay: Agonist activity at TLR4/MD-2 receptor complex in human THP1 cells assessed as IL-1beta release at 10^-4 uM after 24 hrs by ELISA; outline: as §1

Row | SMILES | Activity [1] | Activity [2] | Activity [3] | Activity [4] | Activity [5] | Activity [6] | Activity [7] | Activity [8] | Activity [9] | Activity [10] | Activity [11] | Activity [12] | Activity [13] | Activity [14] | Activity [15]
1 | CCCCCCCCCCCCCC(=O)O[C@H](CCCCCCCCCCC)CC(=O)N[C@H]1[C@H](OCCN(CCO)C(=O)C[C@@H](CCCCCCCCCCC)OC(=O)CCCCCCCCCCCCC)O[C@H](CO)[C@@H](OP(=O)(O)O)[C@@H]1OC(=O)C[C@@H](CCCCCCCCCCC)OC(=O)CCCCCCCCCCCCC | Active | Active | Active | Active | Active | Active | Active | Active |  |  |  |  |  |  | 
2 | CCCCCCCCCCCCCC(=O)O[C@H](CCCCCCCCCCC)CC(=O)N[C@H]1[C@H](OCCN(CCOP(=O)(O)O)C(=O)C[C@@H](CCCCCCCCCCC)OC(=O)CCCCCCCCCCCCC)O[C@H](CO)[C@@H](OP(=O)(O)O)[C@@H]1OC(=O)C[C@@H](CCCCCCCCCCC)OC(=O)CCCCCCCCCCCCC | Active | Active | Active | Active | Active | Active | Active | Active |  |  |  |  |  |  | 
3 | CCCCCCCCCCCCCC(=O)O[C@H](CCCCCCCCCCC)CC(=O)N[C@H]1[C@H](OCCN(CC(=O)O)C(=O)C[C@@H](CCCCCCCCCCC)OC(=O)CCCCCCCCCCCCC)O[C@H](CO)[C@@H](OP(=O)(O)O)[C@@H]1OC(=O)C[C@@H](CCCCCCCCCCC)OC(=O)CCCCCCCCCCCCC | Active | Active | Active | Active | Active | Active | Active | Active | Active | Active | Active | Active | Active | inactive | Active
